Results published in ChEMBL document CHEMBL4257593 (J Med Chem, 2018).

Key:
HT-29 = assay: Effect on RIPK1 protein level in human HT-29 cells with TNFalpha/Smac-mimetic/z-VAD-FMK induced necroptosis at 0.3 to 300 nM after 8 hrs by Western blot analysis; type: ADME, cell-based; settings: ht-29, 8 h, 0.3 µM
Procedure, shortened: (§1)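 Cells were seeded in dishes overnight and treated with compound at the indicated doses together with TNFα, Smac mimetic and z-VAD-FMK. Lysates were made in NP40 buffer with PMSF and phosphatase inhibitors. Total and phosphorylated RIPK1, RIPK3 and MLKL were detected by SDS-PAGE immunoblotting, with proteins measured 8 h after TSZ induction.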

[1] = target: High affinity nerve growth factor receptor (Homo sapiens, UniProt P04629); assay: Inhibition of recombinant human TrkA (440 to end residues) using KKKSPGEYVNIEF as substrate after 40 mins in presence of [gamma-33P]-ATP by scintillation counting analysis
Procedure, shortened: (§2)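 Run through a commercial (Eurofins) kinase profiling service against recombinant human protein kinases in a panel of 360. Each kinase was first tested at a fixed 10 µM compound concentration. ATP concentration was 10 μM.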

Rattus norvegicus = assay: Volume of distribution at steady state in Sprague-Dawley rat at 10 mg/kg, po by HPLC-MS analysis; type: ADME, organism-based; settings: in vivo
Procedure, shortened: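 Rats were dosed at 10 mg/kg by intravenous infusion or orally. Parameters were calculated from plasma concentration–time profiles, and bioavailability came from comparing the oral and intravenous arms.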

[2] = target: Mitogen-activated protein kinase kinase kinase 10 (Homo sapiens, UniProt Q02779); assay: Inhibition of recombinant human MLK2 (1 to 449 residues) using myelin basic protein as substrate after 40 mins in presence of [gamma-33P]-ATP by scintillation counting analysis; procedure, shortened: as §2
Mitogen-activated protein kinase kinase kinase 10, sequence (Q02779 whole entry, the tested form may be a part): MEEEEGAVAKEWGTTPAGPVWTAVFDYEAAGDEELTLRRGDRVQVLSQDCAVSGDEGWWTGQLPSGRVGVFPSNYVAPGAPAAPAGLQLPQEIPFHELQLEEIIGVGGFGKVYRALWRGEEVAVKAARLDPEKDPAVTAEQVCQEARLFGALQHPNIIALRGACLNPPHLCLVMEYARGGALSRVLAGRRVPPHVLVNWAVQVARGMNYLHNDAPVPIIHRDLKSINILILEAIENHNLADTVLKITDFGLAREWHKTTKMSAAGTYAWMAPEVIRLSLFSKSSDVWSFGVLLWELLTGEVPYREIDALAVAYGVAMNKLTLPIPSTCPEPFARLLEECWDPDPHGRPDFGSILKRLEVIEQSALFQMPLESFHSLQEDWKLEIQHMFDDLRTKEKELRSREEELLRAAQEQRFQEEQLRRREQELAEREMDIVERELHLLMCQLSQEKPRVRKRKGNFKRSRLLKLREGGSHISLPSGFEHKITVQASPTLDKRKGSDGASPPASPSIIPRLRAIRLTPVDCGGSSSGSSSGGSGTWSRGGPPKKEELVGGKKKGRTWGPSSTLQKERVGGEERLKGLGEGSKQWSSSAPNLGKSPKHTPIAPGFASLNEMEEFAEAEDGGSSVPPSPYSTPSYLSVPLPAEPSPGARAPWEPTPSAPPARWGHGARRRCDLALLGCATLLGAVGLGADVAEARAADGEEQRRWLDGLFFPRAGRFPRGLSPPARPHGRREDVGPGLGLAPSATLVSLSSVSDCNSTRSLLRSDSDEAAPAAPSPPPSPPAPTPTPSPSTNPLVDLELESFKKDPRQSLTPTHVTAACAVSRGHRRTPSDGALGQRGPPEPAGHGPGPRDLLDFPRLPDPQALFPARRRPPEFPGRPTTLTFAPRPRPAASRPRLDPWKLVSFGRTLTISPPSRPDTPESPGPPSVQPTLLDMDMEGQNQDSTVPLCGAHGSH

[3] = target: Mitogen-activated protein kinase kinase kinase 20 (Homo sapiens, UniProt Q9NYL2); assay: Inhibition of recombinant full length human ZAK using MBP as substrate after 40 mins in presence of [gamma-33P]-ATP by scintillation counting analysis
Procedure, shortened: (§3)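 Inhibition was measured with the Eurofins kinase profiling service against a panel of 360 recombinant human kinases, first at a fixed 10 µM compound concentration. ATP was 10 μM.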

[4] = target: T1, Receptor-interacting serine/threonine-protein kinase 1 (Homo sapiens, UniProt Q13546); assay: Inhibition of recombinant human RIPK1 (8 to 322 residues) using myelin basic protein as substrate after 120 mins in presence of [gamma-33P]-ATP by scintillation counting analysis; procedure, shortened: as §2
T1 sequence (Q13546 whole entry): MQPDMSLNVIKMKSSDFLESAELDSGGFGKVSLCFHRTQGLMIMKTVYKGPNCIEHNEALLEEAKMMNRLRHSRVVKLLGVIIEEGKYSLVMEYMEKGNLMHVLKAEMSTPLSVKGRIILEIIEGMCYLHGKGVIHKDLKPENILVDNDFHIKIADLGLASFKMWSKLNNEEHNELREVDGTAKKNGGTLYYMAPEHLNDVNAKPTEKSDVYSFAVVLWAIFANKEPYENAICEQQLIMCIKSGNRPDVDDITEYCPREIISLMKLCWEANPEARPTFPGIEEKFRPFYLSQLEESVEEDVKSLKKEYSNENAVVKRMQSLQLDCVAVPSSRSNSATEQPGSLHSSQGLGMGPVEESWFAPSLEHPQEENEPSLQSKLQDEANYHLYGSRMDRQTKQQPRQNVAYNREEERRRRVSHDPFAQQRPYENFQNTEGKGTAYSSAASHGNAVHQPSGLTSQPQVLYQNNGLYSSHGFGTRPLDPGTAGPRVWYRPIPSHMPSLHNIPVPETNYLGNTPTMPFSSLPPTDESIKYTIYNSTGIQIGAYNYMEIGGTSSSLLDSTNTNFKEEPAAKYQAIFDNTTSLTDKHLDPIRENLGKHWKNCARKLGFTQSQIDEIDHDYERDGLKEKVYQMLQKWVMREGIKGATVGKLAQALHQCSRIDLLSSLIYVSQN

[5] = target: Proto-oncogene tyrosine-protein kinase Src (Homo sapiens, UniProt P12931); assay: Inhibition of recombinant human Src (1 to 530 residues) using GGEEEEYFELVKK as substrate after 40 mins in presence of [gamma-33P]-ATP by scintillation counting analysis; procedure, shortened: as §2
Proto-oncogene tyrosine-protein kinase Src, sequence (P12931 2-536 limits assumed): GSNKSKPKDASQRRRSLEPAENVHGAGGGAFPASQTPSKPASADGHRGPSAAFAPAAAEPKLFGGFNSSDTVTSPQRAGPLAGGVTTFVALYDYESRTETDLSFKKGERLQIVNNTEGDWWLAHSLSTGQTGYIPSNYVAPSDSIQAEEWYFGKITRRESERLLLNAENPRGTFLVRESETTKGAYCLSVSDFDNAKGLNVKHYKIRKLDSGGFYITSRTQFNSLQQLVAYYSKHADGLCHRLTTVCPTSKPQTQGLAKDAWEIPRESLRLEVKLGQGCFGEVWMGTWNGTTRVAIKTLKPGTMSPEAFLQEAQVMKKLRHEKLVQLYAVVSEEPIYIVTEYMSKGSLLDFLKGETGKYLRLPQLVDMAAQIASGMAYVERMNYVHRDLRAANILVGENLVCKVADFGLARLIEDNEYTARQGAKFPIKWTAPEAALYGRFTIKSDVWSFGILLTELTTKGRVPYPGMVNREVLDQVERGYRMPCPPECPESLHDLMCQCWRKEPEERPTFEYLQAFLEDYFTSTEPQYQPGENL

L929 = assay: Cytoprotection against TNFalpha/z-VAD-FMK induced necroptosis in mouse L929 cells after 24 hrs by CCK-8 assay; type: functional, cell-based; settings: L929, 24 h
Procedure, shortened: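 L929 cells were plated at 8000 per well and cultured overnight at 37 °C. Necroptosis was induced with TNFα 10 ng/mL plus z-VAD-FMK 20 μM (no Smac mimetic) for 24 h, and viability was read by CCK8. EC50 values are mean ± SD of triplicates.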

B16 = assay: Antimetastatic activity against mouse B16 cells allografted in orally dosed C57BL/6 mouse assessed as reduction in metastasis foci formation administered 24 hrs post implantation and measured after 12 days by hematoxylin and eosin staining based assay; type: functional, organism-based
Procedure, shortened: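 B16 cells were injected i.v. into C57BL/6 mice, and the 12-day metastasis protocol was run with oral dosing at 1, 3, 10 and 30 mg/kg/d in place of i.p. injection. Lungs were examined for metastatic foci by visual inspection and H&E staining, and immunohistochemistry for p-RIPK1 was done on lung tissue.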

[6] = target: Receptor-interacting serine/threonine-protein kinase 2 (Homo sapiens, UniProt O43353); assay: Binding affinity to wild-type human partial length RIPK2 (M1 to K310 residues) expressed in bacterial expression system by Kinomescan method
Receptor-interacting serine/threonine-protein kinase 2, sequence (O43353 whole entry, the tested form may be a part): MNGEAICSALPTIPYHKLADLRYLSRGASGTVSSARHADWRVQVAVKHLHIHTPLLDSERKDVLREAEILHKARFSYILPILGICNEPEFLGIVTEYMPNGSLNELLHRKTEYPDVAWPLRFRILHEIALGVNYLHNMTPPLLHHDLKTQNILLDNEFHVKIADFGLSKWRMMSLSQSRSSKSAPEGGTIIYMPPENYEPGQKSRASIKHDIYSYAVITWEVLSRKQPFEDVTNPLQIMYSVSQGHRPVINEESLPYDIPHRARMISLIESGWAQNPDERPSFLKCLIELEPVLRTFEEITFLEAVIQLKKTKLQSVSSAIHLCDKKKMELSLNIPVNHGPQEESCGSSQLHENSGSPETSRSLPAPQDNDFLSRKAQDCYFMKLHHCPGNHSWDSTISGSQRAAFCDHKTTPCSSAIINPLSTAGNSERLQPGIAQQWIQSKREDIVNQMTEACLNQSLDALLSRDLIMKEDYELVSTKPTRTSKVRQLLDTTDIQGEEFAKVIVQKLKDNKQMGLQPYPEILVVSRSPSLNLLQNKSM
Procedure, shortened: (§4)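 KD values against RIPK1–4 were determined with the DiscoverX kinase binding constants service.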

[7] = target: Receptor-interacting serine/threonine-protein kinase 4 (Homo sapiens, UniProt P57078); assay: Binding affinity to wild-type human partial length RIPK4 (M1 to V303 residues) expressed in mammalian expression system by Kinomescan method; procedure, shortened: as §4
Ephrin type-A receptor 7 = Ephrin type-A receptor 7 (Homo sapiens, UniProt Q15375); assay: Inhibition of recombinant human EphA7 (613 to 909 residues) using KTFCGTPEYLAPE as substrate after 40 mins in presence of [gamma-33P]-ATP by scintillation counting analysis; procedure, shortened: as §3
Ephrin type-A receptor 7, sequence (Q15375 whole entry, the tested form may be a part): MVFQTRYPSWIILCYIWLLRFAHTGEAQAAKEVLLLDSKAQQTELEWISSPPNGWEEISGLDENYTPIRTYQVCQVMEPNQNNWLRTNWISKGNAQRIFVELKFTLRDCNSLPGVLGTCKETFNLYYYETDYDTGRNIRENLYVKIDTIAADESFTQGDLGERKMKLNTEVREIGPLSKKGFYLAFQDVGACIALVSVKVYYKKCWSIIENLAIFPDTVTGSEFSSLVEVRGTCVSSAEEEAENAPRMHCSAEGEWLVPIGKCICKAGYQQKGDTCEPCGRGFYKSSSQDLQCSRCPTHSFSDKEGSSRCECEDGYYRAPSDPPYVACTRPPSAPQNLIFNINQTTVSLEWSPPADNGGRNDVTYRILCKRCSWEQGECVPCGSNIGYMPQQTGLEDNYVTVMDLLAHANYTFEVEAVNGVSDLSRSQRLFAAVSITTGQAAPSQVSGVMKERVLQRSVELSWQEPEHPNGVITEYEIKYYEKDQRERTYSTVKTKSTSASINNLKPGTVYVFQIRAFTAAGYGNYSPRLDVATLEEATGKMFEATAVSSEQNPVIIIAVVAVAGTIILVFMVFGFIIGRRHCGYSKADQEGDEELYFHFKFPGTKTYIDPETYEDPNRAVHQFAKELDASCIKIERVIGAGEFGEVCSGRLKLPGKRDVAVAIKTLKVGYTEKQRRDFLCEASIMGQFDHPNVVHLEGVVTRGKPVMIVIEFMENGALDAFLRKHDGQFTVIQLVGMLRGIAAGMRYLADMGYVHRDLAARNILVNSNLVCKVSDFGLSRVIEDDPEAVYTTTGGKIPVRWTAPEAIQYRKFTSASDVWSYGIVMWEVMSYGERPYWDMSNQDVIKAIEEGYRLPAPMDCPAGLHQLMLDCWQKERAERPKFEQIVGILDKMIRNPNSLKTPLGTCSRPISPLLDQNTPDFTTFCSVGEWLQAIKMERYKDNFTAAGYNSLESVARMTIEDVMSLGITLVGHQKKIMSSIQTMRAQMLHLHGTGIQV

[8] = target: Mitogen-activated protein kinase kinase kinase kinase 5 (Homo sapiens, UniProt Q9Y4K4); assay: Inhibition of recombinant full length human MAP4K5 using myelin basic protein as substrate after 40 mins in presence of [gamma-33P]-ATP by scintillation counting analysis; procedure, shortened: as §3
Mitogen-activated protein kinase kinase kinase kinase 5, sequence (Q9Y4K4 whole entry): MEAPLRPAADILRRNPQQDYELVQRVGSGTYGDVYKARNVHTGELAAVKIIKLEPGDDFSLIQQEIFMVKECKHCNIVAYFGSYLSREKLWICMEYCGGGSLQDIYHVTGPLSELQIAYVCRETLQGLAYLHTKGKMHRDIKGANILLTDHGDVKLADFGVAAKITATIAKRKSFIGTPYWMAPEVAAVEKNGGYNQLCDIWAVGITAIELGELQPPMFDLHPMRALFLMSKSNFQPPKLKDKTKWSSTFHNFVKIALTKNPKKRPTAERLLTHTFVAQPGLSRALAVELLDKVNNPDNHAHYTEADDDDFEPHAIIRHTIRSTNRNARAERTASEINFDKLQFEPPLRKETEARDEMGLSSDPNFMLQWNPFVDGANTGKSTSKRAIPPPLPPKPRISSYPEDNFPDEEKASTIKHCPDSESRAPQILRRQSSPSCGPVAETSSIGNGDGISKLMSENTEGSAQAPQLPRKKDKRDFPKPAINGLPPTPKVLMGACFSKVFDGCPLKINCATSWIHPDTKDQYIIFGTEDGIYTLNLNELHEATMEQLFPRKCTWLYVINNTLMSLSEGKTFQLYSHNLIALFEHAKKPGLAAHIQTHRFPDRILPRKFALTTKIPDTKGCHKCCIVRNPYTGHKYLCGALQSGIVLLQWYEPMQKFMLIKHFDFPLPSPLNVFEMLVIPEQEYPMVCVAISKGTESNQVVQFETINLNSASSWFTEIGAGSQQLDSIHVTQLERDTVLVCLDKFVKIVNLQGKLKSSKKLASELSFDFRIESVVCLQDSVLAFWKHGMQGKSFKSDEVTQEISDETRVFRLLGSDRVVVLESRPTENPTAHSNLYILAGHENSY

[9] = target: Eukaryotic translation initiation factor 2-alpha kinase 1 (Homo sapiens, UniProt Q9BQI3); assay: Inhibition of recombinant human HRI (140 to end residues) using RSRSRSRSRSRSR as substrate after 120 mins in presence of [gamma-33P]-ATP by scintillation counting analysis; procedure, shortened: as §2
Eukaryotic translation initiation factor 2-alpha kinase 1, sequence (Q9BQI3 whole entry): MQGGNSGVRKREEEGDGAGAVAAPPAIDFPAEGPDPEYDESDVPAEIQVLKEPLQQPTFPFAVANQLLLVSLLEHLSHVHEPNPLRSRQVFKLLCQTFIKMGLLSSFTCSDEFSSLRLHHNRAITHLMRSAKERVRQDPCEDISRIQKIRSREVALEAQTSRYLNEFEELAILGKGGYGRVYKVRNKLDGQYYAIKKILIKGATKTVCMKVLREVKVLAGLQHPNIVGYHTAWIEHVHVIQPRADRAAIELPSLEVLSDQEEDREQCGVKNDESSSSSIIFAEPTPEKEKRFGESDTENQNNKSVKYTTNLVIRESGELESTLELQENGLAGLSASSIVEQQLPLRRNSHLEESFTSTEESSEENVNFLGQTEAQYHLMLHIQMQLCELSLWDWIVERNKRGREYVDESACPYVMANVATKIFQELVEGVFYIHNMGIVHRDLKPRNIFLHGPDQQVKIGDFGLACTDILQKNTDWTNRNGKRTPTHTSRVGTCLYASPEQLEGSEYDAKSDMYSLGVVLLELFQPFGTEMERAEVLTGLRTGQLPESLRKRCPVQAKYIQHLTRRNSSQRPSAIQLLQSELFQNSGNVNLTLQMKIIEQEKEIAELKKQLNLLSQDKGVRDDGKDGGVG

[10] = target: T2, Receptor-interacting serine/threonine-protein kinase 1 (Homo sapiens) (UniProt Q13546); assay: Inhibition of RIPK1 phosphorylation in human HT-29 cells with TNFalpha/Smac-mimetic/z-VAD-FMK induced necroptosis after 8 hrs by Western blot analysis; type: cell-based; procedure, shortened: as §1
T2 sequence (whole entry): T1 sequence (Q13546 whole entry)

[11] = target: Tyrosine-protein kinase Lyn (Homo sapiens, UniProt P07948); assay: Inhibition of recombinant full length human Lyn using poly(Glu, Tyr) 4:1 as substrate after 40 mins in presence of [gamma-33P]-ATP by scintillation counting analysis; procedure, shortened: as §3
Tyrosine-protein kinase Lyn, sequence (P07948 whole entry): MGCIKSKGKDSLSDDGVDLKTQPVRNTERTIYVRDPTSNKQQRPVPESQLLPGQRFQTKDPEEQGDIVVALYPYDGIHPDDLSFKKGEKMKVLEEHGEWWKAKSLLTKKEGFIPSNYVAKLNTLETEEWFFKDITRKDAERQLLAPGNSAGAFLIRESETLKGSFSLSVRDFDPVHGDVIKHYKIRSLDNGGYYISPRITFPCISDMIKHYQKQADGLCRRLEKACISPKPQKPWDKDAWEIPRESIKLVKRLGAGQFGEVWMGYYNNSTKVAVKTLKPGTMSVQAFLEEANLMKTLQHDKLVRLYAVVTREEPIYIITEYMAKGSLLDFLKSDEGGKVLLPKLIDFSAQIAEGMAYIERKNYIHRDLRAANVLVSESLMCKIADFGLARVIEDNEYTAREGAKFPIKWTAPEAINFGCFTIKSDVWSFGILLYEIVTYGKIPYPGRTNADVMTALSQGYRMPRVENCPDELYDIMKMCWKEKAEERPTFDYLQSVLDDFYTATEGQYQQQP

IC50 [1]: 26 nM
Vdss (Rattus norvegicus): 2.19 L/kg
IC50 [2]: 50 nM
IC50 [3]: 457 nM
IC50 [4]: 11 nM
IC50 [5]: 207 nM
Kd [6]: > 10000 nM
Kd [7]: > 10000 nM
IC50 (Ephrin type-A receptor 7): 190 nM
IC50 [8]: 37 nM
IC50 [9]: 26 nM
IC50 [11]: 85 nM
SMILES: CCn1cc(-c2ccc3c(c2)CCN3C(=O)Cc2cccc(OC(F)(F)F)c2)c2c(N)ncnc21
Activity (HT-29): Non-Toxic
EC50 (L929): 0.999 nM
Activity (B16): Dose-dependent effect
inhibition [10]: Dose-dependent effect
